Results: publication PMC12334608 (Nature Communications, 2025)
Numbering of substitutions follows the chain as printed. pEC50, pKd: −log10 of the molar value.

Columns and labels:
ACOX-1.1(R536E) = assay: Enzyme-coupled kinetic assay, ACOX-1.1; assay type: biochemical, C. elegans; settings: 10 μM FAD, various ATP
Outline: (§1)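 Coupled H2O2 assay on a plate reader using the mutant enzyme (250 nM final). […] Peroxide was coupled through 4-aminoantipyrine (0.82 mM final), phenol (10.6 mM final) and peroxidase, read at 500 nm. Substrate was 25 µM lauroyl-CoA in 50 mM Tris-HCl pH 7.5, 150 mM NaCl, 10 mM MgCl2. Initial rate was taken over a 30 s window at 25–26 °C.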

ACOX-1.1(H396G) = assay: Enzyme-coupled kinetic assay, ACOX-1.1; assay type: biochemical, C. elegans; settings: 10 μM FAD, various ATP
Outline: as §1

ACOX-1.1 [1] = target: T1, ACOX-1.1 (Caenorhabditis elegans, UniProt O62140); assay: Analysis of enzyme activity; assay type: biochemical, C. elegans; settings: 10 μM FAD, 350 μM ATP
T1 sequence (O62140 1-674): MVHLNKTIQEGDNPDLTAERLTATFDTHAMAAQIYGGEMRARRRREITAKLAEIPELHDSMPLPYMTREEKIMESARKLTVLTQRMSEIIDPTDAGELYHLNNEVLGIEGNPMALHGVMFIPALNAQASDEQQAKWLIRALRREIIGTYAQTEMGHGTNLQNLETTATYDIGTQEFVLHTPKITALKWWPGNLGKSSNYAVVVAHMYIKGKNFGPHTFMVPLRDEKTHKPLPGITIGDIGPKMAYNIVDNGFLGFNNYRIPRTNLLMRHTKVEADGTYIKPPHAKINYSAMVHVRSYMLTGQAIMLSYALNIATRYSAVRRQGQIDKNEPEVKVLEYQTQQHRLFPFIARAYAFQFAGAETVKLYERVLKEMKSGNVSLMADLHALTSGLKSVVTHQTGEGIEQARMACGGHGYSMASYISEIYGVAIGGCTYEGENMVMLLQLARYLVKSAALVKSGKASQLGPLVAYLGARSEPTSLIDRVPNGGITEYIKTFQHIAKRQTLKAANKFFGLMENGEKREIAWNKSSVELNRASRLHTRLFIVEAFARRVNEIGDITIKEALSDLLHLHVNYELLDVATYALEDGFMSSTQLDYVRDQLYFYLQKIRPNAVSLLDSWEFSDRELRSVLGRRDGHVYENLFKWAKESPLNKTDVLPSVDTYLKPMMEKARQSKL

apo ACOX-1.1 = target: T2, apo ACOX-1.1 (Caenorhabditis elegans, UniProt O62140); assay: FAD and ATP dissociation constants by fluorescence polarization; assay type: binding, C. elegans; settings: KD of ACOX-1.1 for ATP, 4 μM apo ACOX-1.1, 100 nM FAD; 95% CI: 6.1–27.5 μM
T2 sequence (O62140 1-674): T1 sequence (O62140 1-674)

ACOX-1.1(R295A) = target: T3, ACOX-1.1(R295A) (Caenorhabditis elegans, UniProt O62140, R295A); assay: Enzyme-coupled kinetic assay, ACOX-1.1; assay type: biochemical, C. elegans
T3 sequence (O62140 1-674 R295A): T1 sequence (O62140 1-674) with R295A

ACOX-1.1(R343A) = target: T4, ACOX-1.1(R343A) (Caenorhabditis elegans, UniProt O62140, R343A); assay: Enzyme-coupled kinetic assay, ACOX-1.1; assay type: biochemical, C. elegans; settings: varying ATP
T4 sequence (O62140 1-674 R343A): T1 sequence (O62140 1-674) with R343A

ACOX-1.1 [2] = target: T1, ACOX-1.1; assay: Enzyme-coupled kinetic assay, wild-type ACOX-1.1 as purified; assay type: biochemical, C. elegans

response of enzyme activity to ATP (ACOX-1.1(R536E)): do not respond to ATP
response of enzyme activity to ATP (ACOX-1.1(H396G)): do not respond to ATP
effect on rate of product formation (HPLC) (ACOX-1.1 [1]): increases the rate of product formation
pKd (apo ACOX-1.1): 4.68
response of enzyme activity to ATP (ACOX-1.1(R295A)): do not respond to ATP
pEC50 (ACOX-1.1 [2]): 3.60
Structure (SMILES): Nc1ncnc2c1ncn2[C@@H]1O[C@H](COP(=O)(O)OP(=O)(O)OP(=O)(O)O)[C@@H](O)[C@H]1O [ATP]
influence of ATP on the activity of the enzyme (ACOX-1.1(R343A)): no influence on the activity of the enzyme
